Measurements from ChEMBL document CHEMBL1122557, “Antiallergic agents. 3. N-(1H-tetrazol-5-yl)-2-pyridinecarboxamides” (1984).
The source made the active and inactive calls. The calls are words filed in the database; no cut-off is given here.

Key:
Rattus norvegicus [1] = assay: Inhibition of passive cutaneous anaphylaxis following 30 mg/kg p.o. administration.; type: functional; conditions: route oral
Procedure, shortened: (§1)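 Rat passive cutaneous anaphylaxis model, with test agents given by the oral route.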

Rattus norvegicus [2] = assay: Inhibition of passive cutaneous anaphylaxis following 3 mg/kg p.o. administration.; type: functional; conditions: route oral; procedure, shortened: as §1
Rattus norvegicus [3] = assay: Inhibition of passive cutaneous anaphylaxis following 10 mg/kg p.o. administration.; type: functional; conditions: route oral; procedure, shortened: as §1
Rattus norvegicus [4] = assay: Inhibition of passive cutaneous anaphylaxis following 3 mg/kg p.o. (5 min pretreatment) administration.; type: functional; conditions: route oral; procedure, shortened: as §1
Rattus norvegicus [5] = assay: Inhibition of passive cutaneous anaphylaxis following 1 mg/kg p.o. administration.; type: functional; conditions: route oral; procedure, shortened: as §1
Rattus norvegicus [6] = assay: Inhibition of passive cutaneous anaphylaxis following 10 mg/kg p.o. administration; Inactive.; type: functional, organism-based; design: dose 10 mg/kg; conditions: at 10 mg/kg; procedure, shortened: as §1

Compound	inhibition in vivo at 3 mg/kg (Rattus norvegicus [2])	inhibition in vivo at 10 mg/kg (Rattus norvegicus [3])	other results
O=C(Nc1nn[nH]n1)c1cccnc1	4%	3%	inhibition in vivo at 30 mg/kg (Rattus norvegicus [1]): 18%
O=C(Nc1nn[nH]n1)c1cccc(/C=C/c2ccccc2)n1	73%		inhibition in vivo at 3 mg/kg (Rattus norvegicus [4]): 75%; inhibition in vivo at 1 mg/kg (Rattus norvegicus [5]): 53%
CCCCc1cccc(C(=O)Nc2nn[nH]n2)n1		18%	
Cc1cccc(C(=O)Nc2nn[nH]n2)n1	46%		inhibition in vivo at 3 mg/kg (Rattus norvegicus [4]): 73%; inhibition in vivo at 1 mg/kg (Rattus norvegicus [5]): 40%
Cc1cc(Cl)cc(C(=O)Nc2nn[nH]n2)n1		100%	inhibition in vivo at 3 mg/kg (Rattus norvegicus [4]): 85%; inhibition in vivo at 1 mg/kg (Rattus norvegicus [5]): 66%
CNc1ccc(-c2cc(C)cc(C(=O)Nc3nn[nH]n3)n2)cc1	89%		
Cc1ccnc(C(=O)Nc2nn[nH]n2)c1	42%		inhibition in vivo at 3 mg/kg (Rattus norvegicus [4]): 51%; inhibition in vivo at 1 mg/kg (Rattus norvegicus [5]): 28%
O=C(Nc1nn[nH]n1)c1cccc(Cl)n1	18%	13%	
O=C(Nc1nn[nH]n1)c1ccncc1			inhibition in vivo at 30 mg/kg (Rattus norvegicus [1]): 57%
COc1ccnc(C(=O)Nc2nn[nH]n2)c1		88%	
O=C(Nc1nn[nH]n1)c1cc(Cl)ccn1	72%	100%	inhibition in vivo at 3 mg/kg (Rattus norvegicus [4]): 71%; inhibition in vivo at 1 mg/kg (Rattus norvegicus [5]): 38%
O=C(Nc1nn[nH]n1)c1cccc(Oc2ccccc2)n1		0%	
O=C(Nc1nn[nH]n1)c1cccc(Br)n1	38%	48%	
CCCCc1ccnc(C(=O)Nc2nn[nH]n2)c1	33%	54%	
Cc1ccc(C)c(C(=O)Nc2nn[nH]n2)n1	65%		inhibition in vivo at 3 mg/kg (Rattus norvegicus [4]): 72%; inhibition in vivo at 1 mg/kg (Rattus norvegicus [5]): 37%
CCOC(=O)C(=O)Nc1cccc(/C=C/c2ccccc2)n1			inhibition (Rattus norvegicus [6]): inactive
O=C(O)C(=O)Nc1cccc(/C=C/c2ccccc2)n1			inhibition (Rattus norvegicus [6]): inactive
O=C(Nc1nn[nH]n1)c1cccc(CCc2ccccc2)n1		45%	
O=C(Nc1nn[nH]n1)c1ncccc1Cl		22%	

Compound	inhibition in vivo at 3 mg/kg (Rattus norvegicus [2])	inhibition in vivo at 10 mg/kg (Rattus norvegicus [3])	other results
O=C(Nc1nn[nH]n1)c1ccccn1	29%	35%	inhibition in vivo at 30 mg/kg (Rattus norvegicus [1]): 100%; inhibition in vivo at 1 mg/kg (Rattus norvegicus [5]): 0%
Cc1ccc(C(=O)Nc2nn[nH]n2)nc1C		42%	
Cc1cc([N+](=O)[O-])cc(C(=O)Nc2nn[nH]n2)n1		6%	
Cc1cccnc1C(=O)Nc1nn[nH]n1		69%	
Cc1ccc(C(=O)Nc2nn[nH]n2)nc1		42%	
COc1cc(C)nc(C(=O)Nc2nn[nH]n2)c1		20%	
Cc1cc(C)nc(C(=O)Nc2nn[nH]n2)c1	44%		inhibition in vivo at 3 mg/kg (Rattus norvegicus [4]): 37%
CCc1ccnc(C(=O)Nc2nn[nH]n2)c1	29%		inhibition in vivo at 3 mg/kg (Rattus norvegicus [4]): 54%; inhibition in vivo at 1 mg/kg (Rattus norvegicus [5]): 32%
COc1cccc(C(=O)Nc2nn[nH]n2)n1	36%	58%	
CCCc1cccc(C(=O)Nc2nn[nH]n2)n1		38%	
C(=C\c1cccc(-c2nn[nH]n2)n1)/c1ccccc1			inhibition (Rattus norvegicus [6]): inactive
CSc1ccc(C(=O)Nc2nn[nH]n2)nc1		29%	
O=C(Nc1nn[nH]n1)c1cc(Br)ccn1	34%	100%	inhibition in vivo at 1 mg/kg (Rattus norvegicus [5]): 9%
CC(C)c1ccnc(C(=O)Nc2nn[nH]n2)c1	34%		inhibition in vivo at 1 mg/kg (Rattus norvegicus [5]): 36%
O=C(Nc1nn[nH]n1)c1cc([N+](=O)[O-])ccn1		38%	
O=C(O)c1cccc(/C=C/c2ccccc2)n1			inhibition (Rattus norvegicus [6]): inactive
COc1cccnc1C(=O)Nc1nn[nH]n1		0%	
CCCCOc1cccc(C(=O)Nc2nn[nH]n2)n1	18%	8%	
